Data reported in ChEMBL document CHEMBL1800022, “Structure-activity relationships of a series of analogues of the RFamide-related peptide 26RFa” (J Med Chem, 2011).
The source made the active and inactive calls. The rule behind the calls is not given here. Residues, ends and D or L forms follow the SMILES beside them. *: point of attachment. Phenylacetyl(4-F) = O=C(Cc1ccc(F)cc1)*; NBn2 = c1ccc(CN(Cc2ccccc2)*)cc1; X2 = CN(C)C(=NCC(=O)*)N(C)C; X3 = C1CCN(N(N2CCCCC2)*)CC1; Piv = CC(C)(C)C(=O)*

Experiments:
Assay type in all cases: functional, cell-based
[1] = molecular target: T1, Pyroglutamylated RF-amide peptide receptor (Homo sapiens) (UniProt Q96P65); assay: Agonist activity at DYKDDDDK-flagged human GPR103 receptor expressed in CHO-K1 cells co-expressing G-protein alpha16 assessed as stimulation of calcium mobilization at 10' -12 to 10^-5 M after 2 mins by fluorometric analysis
T1 sequence (whole entry): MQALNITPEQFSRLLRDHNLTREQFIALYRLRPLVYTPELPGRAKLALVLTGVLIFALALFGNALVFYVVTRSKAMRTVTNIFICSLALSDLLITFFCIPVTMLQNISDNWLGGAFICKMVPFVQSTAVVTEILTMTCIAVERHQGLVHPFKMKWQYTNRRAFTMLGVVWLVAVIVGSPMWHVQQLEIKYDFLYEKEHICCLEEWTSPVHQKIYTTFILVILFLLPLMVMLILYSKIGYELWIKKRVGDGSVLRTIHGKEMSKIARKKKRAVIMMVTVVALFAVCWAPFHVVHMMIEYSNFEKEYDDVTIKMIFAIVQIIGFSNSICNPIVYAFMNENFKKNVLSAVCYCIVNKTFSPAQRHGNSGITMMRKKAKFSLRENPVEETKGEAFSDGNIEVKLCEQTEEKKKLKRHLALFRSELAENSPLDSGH
Method in brief: (§1)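 CHO-K1 cells stably expressing Gα16 and C-terminally flag-tagged human GPR103 (Geneticin-selected), plated at 40 000 cells/well 24 h before assay. Loaded with 2 μM Fluo-4AM for 1 h, washed, then 30 min in HBSS with 2.5 mM probenecid and 5 mM HEPES. Peptides added at 10^-12 to 10^-5 M final and fluorescence read for 2 min. Triplicates; EC50 from sigmoidal variable-slope fit, at least three experiments.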

[2] = molecular target: T1, Pyroglutamylated RF-amide peptide receptor (Homo sapiens); assay: Antagonist activity at DYKDDDDK-flagged human GPR103 receptor expressed in CHO-K1 cells co-expressing G-protein alpha16 assessed as inhibition of 26RFa-induced calcium mobilization after 2 mins by fluorometric analysis
Method in brief: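 Same Gα16/flag-hGPR103 CHO-K1 cells, Fluo-4AM loading and HBSS/probenecid/HEPES buffer. Triplicates; IC50 reported as mean ± SEM of at least three experiments.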

[3] = molecular target: T2, Pyroglutamylated RF-amide peptide receptor (Homo sapiens, UniProt Q96P65); assay: Agonist activity at DYKDDDDK-flagged human GPR103 receptor expressed in CHO-K1 cells co-expressing G-protein alpha16 assessed as stimulation of calcium mobilization after 2 mins by fluorometric analysis; method in brief: as §1
T2 sequence (Q96P65 whole entry): T1 sequence (whole entry)

Row | Activity [1] | inhibition [2] | EC50 [3] [µM] | SMILES
1 | inactive | inactive |  | N=C(N)NCCC[C@@H](NC(=O)[C@H](Cc1ccccc1)NC(=O)[C@H](CO)NC(=O)[C@H](Cc1ccccc1)NC(=O)CNC(=O)CN)C(=O)N[C@@H](Cc1ccccc1)C(N)=O
2 | inactive | inactive |  | N=C(N)NCCC[C@H](NC(=O)[C@@H](Cc1ccccc1)NC(=O)[C@H](CO)NC(=O)[C@H](Cc1ccccc1)NC(=O)CNC(=O)CN)C(=O)N[C@@H](Cc1ccccc1)C(N)=O
3 | inactive | inactive |  | N=C(N)NCCC[C@H](NC(=O)[C@H](Cc1ccccc1)NC(=O)[C@H](CO)NC(=O)[C@@H](Cc1ccccc1)NC(=O)CNC(=O)CN)C(=O)N[C@@H](Cc1ccccc1)C(N)=O
4 | inactive | inactive |  | N=C(N)NCCC[C@H](NC(=O)[C@H](Cc1ccccc1)NC(=O)[C@H](CO)NC(=O)[C@H](Cc1ccccc1)NC(=O)CNC(=O)CN)C(=O)N[C@H](Cc1ccccc1)C(N)=O
5 | inactive |  |  | N=C(N)NCCC[C@H](NC(=O)[C@H](Cc1ccccc1)NC(=O)[C@H](CO)NC(=O)[C@@H](N)Cc1ccccc1)C(=O)N[C@@H](Cc1ccccc1)C(N)=O (H-FSFRF-NH2)
6 | inactive | inactive |  | C[C@H](NC(=O)[C@H](CO)NC(=O)[C@H](Cc1ccccc1)NC(=O)CNC(=O)CN)C(=O)N[C@@H](CCCNC(=N)N)C(=O)N[C@@H](Cc1ccccc1)C(N)=O (H-GGFSARF-NH2)
7 | inactive | inactive |  | C[C@H](NC(=O)[C@H](Cc1ccccc1)NC(=O)[C@H](CO)NC(=O)[C@H](Cc1ccccc1)NC(=O)CNC(=O)CN)C(=O)N[C@@H](Cc1ccccc1)C(N)=O (H-GGFSFAF-NH2)
8 | inactive |  |  | N=C(N)NCCC[C@H](NC(=O)[C@H](Cc1ccccc1)NC(=O)[C@H](CO)NC(=O)[C@H](Cc1ccccc1)NC(=O)CNC(=O)CN)C(=O)N[C@@H](Cc1ccccc1)C(=O)N(Cc1ccccc1)Cc1ccccc1 (H-GGFSFRF-NBn2)
9 |  |  | 0.282 | CC(C)C[C@H](NC(=O)[C@H](CC(N)=O)NC(=O)CNC(=O)[C@H](CC(C)C)NC(=O)[C@@H]1CCCN1C(=O)CNC(=O)[C@H](CO)NC(=O)[C@@H](N)[C@@H](C)O)C(=O)N[C@@H](C)C(=O)N[C@@H](CCC(=O)O)C(=O)N[C@@H](CCC(=O)O)C(=O)N[C@@H](CC(C)C)C(=O)N[C@@H](CC(N)=O)C(=O)NCC(=O)N[C@@H](Cc1ccc(O)cc1)C(=O)N[C@@H](CO)C(=O)N[C@@H](CCCNC(=N)N)C(=O)N[C@@H](CCCCN)C(=O)N[C@@H](CCCCN)C(=O)NCC(=O)NCC(=O)N[C@@H](Cc1ccccc1)C(=O)N[C@@H](CO)C(=O)N[C@@H](Cc1ccccc1)C(=O)N[C@@H](CCCNC(=N)N)C(=O)N[C@@H](Cc1ccccc1)C(=O)N(N1CCCCC1)N1CCCCC1 (H-TSGPLGNLAEELNGYSRKKGGFSFRF-X3)
10 |  |  | 0.138 | NCCCC[C@H](NC(=O)[C@H](CCCCN)NC(=O)[C@H](CCCN=C(N)N)NC(=O)[C@H](CO)NC(=O)[C@@H](N)Cc1ccc(O)cc1)C(=O)NCC(=O)NCC(=O)N[C@@H](Cc1ccccc1)C(=O)N[C@@H](CO)C(=O)N[C@@H](Cc1ccccc1)C(=O)N[C@@H](CCCN=C(N)N)C(=O)N[C@@H](Cc1ccccc1)C(N)=O (H-YSRKKGGFSFRF-NH2)
11 |  |  | 2.54 | CC(C)(C)C(=O)NCC(=O)NCC(=O)N[C@@H](Cc1ccccc1)C(=O)N[C@@H](CO)C(=O)N[C@@H](Cc1ccccc1)C(=O)N[C@@H](CCCN=C(N)N)C(=O)N[C@@H](Cc1ccccc1)C(N)=O (Piv-GGFSFRF-NH2)
12 |  |  | 0.455 | CN(C)C(=NCC(=O)N[C@@H](Cc1ccccc1)C(=O)N[C@@H](CO)C(=O)N[C@@H](Cc1ccccc1)C(=O)N[C@@H](CCCNC(=N)N)C(=O)N[C@@H](Cc1ccccc1)C(N)=O)N(C)C (X2-FSFRF-NH2)
13 |  |  | 0.83 | NC(=O)[C@H](Cc1ccccc1)NC(=O)[C@H](CCCN=C(N)N)NC(=O)[C@H](Cc1ccccc1)NC(=O)[C@H](CO)NC(=O)[C@H](Cc1ccccc1)NC(=O)CNC(=O)CNC(=O)Cc1ccc(F)cc1 ({Phenylacetyl(4-F)}-GGFSFRF-NH2)
